Reference: ChEMBL document CHEMBL1156077, “Piperazinyl-glutamate-pyrimidines as potent P2Y12 antagonists for inhibition of platelet aggregation” (Bioorg Med Chem Lett, 2009)
pKi: −log10 of the molar value.

Experiments:
P2Y purinoceptor 12 [1] = biological target: T1, P2Y purinoceptor 12 (Homo sapiens, UniProt Q9H244); test: Binding affinity at human recombinant P2Y12 receptor expressed in CHO cells by radioligand binding assay; assay type: cell-based
Summary of the method: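 Washed membranes from CHO cells transfected with synthetic human P2Y12 gene. Compounds as 7-point threefold dilutions, triplicate, 1 h at room temperature. Nonspecific binding defined with 300 nM 2-MeSADP. Filtered, washed with ice-cold Tris pH 7.4. Single-site fit; IC50 converted to Ki by Cheng–Prusoff, geometric mean of n≥2.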

P2Y purinoceptor 12 [2] = biological target: T1, P2Y purinoceptor 12; test: Ratio of compound IC50 to thienopyrimidine IC50 for P2Y12 receptor in human platelet rich plasma assessed as inhibition of ADP-induced platelet aggregation by light transmission aggregometry
Summary of the method: (§1)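 Human platelet-rich plasma was pre-incubated 5 min at 37 °C with compound across seven concentrations (10 down to 0.156). Aggregation was started with ADP (20, final) and followed by light transmission at 626 nm for 15 min at 37 °C. Duplicate concentration-response data were read at the 15-min end-point. IC50 was divided by the IC50 of the thienopyrimidine reference run on the same plate.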

P2Y purinoceptor 12 [3] = biological target: T1, P2Y purinoceptor 12; test: Ratio of compound IC50 to AZD-6140 IC50 for P2Y12 receptor in human platelet rich plasma assessed as inhibition of ADP-induced platelet aggregation by light transmission aggregometry
Summary of the method: as §1, with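 “AZD-6140” for “the thienopyrimidine reference”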

[4] = Selectivity for human P2Y12 receptor over P2Y13
[5] = Selectivity for human P2Y12 receptor over P2Y1
Liver microsomes [6] = test: Metabolic stability in rat liver microsomes assessed as compound remaining; assay type: ADME, Microsome
Summary of the method: (§2)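 Compounds incubated 30 min with human or rat liver microsomes; percent of parent compound remaining measured.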

Liver microsomes [7] = test: Metabolic stability in human liver microsomes assessed as compound remaining; assay type: ADME, Microsome; summary of the method: as §2
CYP1A2 = biological target: T2, CYP1A2 (Homo sapiens, UniProt P05177); test: Inhibition of CYP1A2 at 3 uM after 30 mins; assay type: ADME
T2 sequence (P05177 whole entry): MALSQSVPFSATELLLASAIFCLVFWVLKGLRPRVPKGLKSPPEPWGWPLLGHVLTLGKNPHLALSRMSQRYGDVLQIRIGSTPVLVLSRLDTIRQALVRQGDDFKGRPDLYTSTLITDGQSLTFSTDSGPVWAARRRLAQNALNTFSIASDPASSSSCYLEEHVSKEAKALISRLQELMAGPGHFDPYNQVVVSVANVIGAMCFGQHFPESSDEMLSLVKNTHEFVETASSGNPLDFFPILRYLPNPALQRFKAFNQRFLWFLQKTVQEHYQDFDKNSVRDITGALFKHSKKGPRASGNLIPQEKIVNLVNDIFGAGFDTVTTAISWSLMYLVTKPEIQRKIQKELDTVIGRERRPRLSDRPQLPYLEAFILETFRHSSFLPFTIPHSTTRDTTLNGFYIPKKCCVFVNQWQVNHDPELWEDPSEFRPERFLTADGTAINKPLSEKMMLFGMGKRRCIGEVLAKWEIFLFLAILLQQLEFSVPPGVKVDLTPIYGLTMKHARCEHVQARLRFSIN
Summary of the method: (§3)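 Each CYP isoform assayed separately at a single 3 µM compound concentration in duplicate, with at least one isoform-specific positive control inhibitor. Incubation 30 min at 37 °C; end-point measurement gives percent inhibition.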

CYP2C9 = CYP2C9 (Homo sapiens, UniProt P11712); test: Inhibition of CYP2C9 at 3 uM after 30 mins; assay type: ADME; summary of the method: as §3
CYP2C9, sequence (P11712 whole entry): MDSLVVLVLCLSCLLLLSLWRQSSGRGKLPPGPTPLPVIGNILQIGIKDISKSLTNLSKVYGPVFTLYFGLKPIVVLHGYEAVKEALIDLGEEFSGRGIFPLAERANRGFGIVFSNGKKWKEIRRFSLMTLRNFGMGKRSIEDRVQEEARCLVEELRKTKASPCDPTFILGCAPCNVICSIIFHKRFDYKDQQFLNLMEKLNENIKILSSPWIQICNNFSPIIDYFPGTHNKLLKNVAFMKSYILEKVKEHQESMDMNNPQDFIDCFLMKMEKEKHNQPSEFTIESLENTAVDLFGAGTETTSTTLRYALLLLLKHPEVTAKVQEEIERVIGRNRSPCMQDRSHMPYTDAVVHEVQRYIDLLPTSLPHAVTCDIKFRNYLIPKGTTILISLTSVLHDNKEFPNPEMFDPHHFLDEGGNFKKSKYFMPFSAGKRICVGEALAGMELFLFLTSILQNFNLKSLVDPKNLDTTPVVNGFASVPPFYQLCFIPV

CYP2D6 = CYP2D6 (Homo sapiens, UniProt P10635); test: Inhibition of CYP2D6 at 3 uM after 30 mins; assay type: ADME; summary of the method: as §3
CYP2D6, sequence (P10635 whole entry): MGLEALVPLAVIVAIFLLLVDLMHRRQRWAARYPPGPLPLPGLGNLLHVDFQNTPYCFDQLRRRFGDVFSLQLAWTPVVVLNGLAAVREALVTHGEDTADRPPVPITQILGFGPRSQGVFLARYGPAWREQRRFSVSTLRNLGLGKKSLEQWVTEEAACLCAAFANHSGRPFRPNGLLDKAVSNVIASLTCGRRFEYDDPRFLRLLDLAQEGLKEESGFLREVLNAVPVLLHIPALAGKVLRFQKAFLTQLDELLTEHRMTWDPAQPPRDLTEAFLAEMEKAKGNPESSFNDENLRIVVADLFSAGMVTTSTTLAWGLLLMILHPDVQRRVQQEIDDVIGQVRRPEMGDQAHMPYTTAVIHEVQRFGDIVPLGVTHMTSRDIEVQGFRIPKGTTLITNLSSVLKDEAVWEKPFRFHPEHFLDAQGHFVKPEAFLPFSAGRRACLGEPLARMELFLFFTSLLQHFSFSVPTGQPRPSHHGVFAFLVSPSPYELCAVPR

CYP3A4 = CYP3A4 (Homo sapiens, UniProt P08684); test: Inhibition of CYP3A4 at 3 uM after 30 mins; assay type: ADME; summary of the method: as §3
CYP3A4, sequence (P08684 whole entry): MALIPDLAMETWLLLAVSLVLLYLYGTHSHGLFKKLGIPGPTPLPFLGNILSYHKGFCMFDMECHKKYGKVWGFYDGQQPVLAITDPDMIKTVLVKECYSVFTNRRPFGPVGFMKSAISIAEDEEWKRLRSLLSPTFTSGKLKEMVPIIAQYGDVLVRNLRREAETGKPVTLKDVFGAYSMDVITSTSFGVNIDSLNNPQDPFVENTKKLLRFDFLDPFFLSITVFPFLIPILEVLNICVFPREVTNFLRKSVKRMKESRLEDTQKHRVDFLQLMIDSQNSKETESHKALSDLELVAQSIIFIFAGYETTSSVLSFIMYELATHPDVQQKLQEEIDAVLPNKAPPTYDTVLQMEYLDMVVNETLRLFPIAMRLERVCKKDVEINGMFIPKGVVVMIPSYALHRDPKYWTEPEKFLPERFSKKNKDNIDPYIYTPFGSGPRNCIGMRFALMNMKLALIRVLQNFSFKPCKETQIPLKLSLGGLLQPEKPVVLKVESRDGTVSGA

hERG (KCNH2) = hERG (KCNH2) (Homo sapiens, UniProt Q12809); test: Displacement of Cy3B-tagged N-desmethyl dofetilide from human ERG expressed in HEK cells at 10 uM after 120 mins; assay type: cell-based, HEK293; conditions: HEK cells that express human ERG, probe Cy3B-tagged N-desmethyl dofetilide
hERG (KCNH2), sequence (Q12809 whole entry): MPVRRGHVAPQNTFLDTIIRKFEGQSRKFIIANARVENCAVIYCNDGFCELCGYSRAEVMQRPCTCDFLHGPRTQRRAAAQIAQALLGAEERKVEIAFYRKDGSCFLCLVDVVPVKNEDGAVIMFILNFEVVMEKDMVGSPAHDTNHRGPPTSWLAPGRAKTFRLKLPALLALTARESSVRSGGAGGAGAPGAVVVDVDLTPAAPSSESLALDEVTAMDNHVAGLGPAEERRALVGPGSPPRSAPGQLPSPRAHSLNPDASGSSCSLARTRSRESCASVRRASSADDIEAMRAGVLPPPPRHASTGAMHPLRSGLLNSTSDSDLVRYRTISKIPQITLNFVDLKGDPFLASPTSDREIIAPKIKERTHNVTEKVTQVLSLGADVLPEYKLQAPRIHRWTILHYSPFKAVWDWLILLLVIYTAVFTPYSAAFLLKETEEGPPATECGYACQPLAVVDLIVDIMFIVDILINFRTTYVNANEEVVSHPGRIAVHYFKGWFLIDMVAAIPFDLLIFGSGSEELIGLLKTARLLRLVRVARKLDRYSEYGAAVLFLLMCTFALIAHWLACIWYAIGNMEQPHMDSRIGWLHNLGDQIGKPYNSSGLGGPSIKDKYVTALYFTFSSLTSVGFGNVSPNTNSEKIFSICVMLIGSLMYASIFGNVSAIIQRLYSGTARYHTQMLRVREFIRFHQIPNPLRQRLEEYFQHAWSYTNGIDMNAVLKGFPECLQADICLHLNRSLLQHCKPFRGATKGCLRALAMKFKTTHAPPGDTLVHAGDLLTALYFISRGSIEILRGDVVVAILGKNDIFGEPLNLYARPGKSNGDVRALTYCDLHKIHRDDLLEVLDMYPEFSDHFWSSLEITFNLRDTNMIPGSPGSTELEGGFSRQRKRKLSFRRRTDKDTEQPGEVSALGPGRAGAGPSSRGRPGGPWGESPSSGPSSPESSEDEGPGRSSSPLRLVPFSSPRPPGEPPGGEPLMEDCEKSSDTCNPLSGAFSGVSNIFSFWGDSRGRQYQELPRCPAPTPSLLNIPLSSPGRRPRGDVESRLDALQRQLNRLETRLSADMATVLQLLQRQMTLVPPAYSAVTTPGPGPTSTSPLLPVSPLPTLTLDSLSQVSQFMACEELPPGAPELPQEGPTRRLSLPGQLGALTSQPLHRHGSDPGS
Summary of the method: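 Fluorescence polarization competition assay with HEK-hERG membrane homogenates and Cy3B-tagged N-desmethyl dofetilide tracer. Compound tested at a single 10 µM concentration, 120 min incubation, end-point read for percent inhibition.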

[8] = Effective half life in Sprague-Dawley rat at 2 mg/kg, iv and 5 mg/kg, po; assay type: ADME, organism-based; conditions: in vivo
[9] = Clearance in Sprague-Dawley rat at 2 mg/kg, iv and 5 mg/kg, po; assay type: ADME, organism-based; conditions: in vivo
[10] = Volume of distribution at steady state in Sprague-Dawley rat at 2 mg/kg, iv and 5 mg/kg, po; assay type: ADME, organism-based; conditions: in vivo, read-out: Vdss

T1 sequence (Q9H244 whole entry): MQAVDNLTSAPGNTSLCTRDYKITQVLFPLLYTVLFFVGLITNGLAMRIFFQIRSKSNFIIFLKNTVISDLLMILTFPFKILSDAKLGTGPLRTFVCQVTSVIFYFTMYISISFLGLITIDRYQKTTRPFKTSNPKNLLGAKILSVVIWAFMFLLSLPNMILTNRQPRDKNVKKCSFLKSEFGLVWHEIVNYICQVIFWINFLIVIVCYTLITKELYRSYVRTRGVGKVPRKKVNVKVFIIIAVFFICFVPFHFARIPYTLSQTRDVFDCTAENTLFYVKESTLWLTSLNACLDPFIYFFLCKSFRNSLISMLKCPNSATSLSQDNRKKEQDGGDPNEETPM

Compound	pKi (P2Y purinoceptor 12 [1])	Ratio IC50 (P2Y purinoceptor 12 [2])	Ratio IC50 (P2Y purinoceptor 12 [3])	fold change (FC) [4]	fold change (FC) [5]	Stability (Liver microsomes [6]) [%]	Stability (Liver microsomes [7]) [%]	inhibition at 0.5 h, 3 µM (CYP1A2) [%]	inhibition at 0.5 h, 3 µM (CYP2C9) [%]	inhibition at 0.5 h, 3 µM (CYP2D6) [%]	inhibition at 0.5 h, 3 µM (CYP3A4) [%]	inhibition at 2 h, 10 µM (hERG (KCNH2)) [%]	half-life [8] [min]	clearance [9] [mL/min/kg]	Vd [10] [L/kg]
CCCCCOC(=O)N1CCN(C(=O)[C@H](CCC(=O)O)NC(=O)c2cc(N3CCC(C(=O)N(C)C)CC3)nc(-c3ccccc3)n2)CC1	8.60	0.1	0.3	> 340	> 340										
CCCCCOC(=O)N1CCN(C(=O)[C@H](CCC(=O)O)NC(=O)c2cc(N3CC(OCC)C3)nc(-c3ccccc3)n2)CC1	8.92	1	3.4	> 340	> 340										
CCCCCOC(=O)N1CCN(C(=O)[C@H](CCC(=O)O)NC(=O)c2nc(-c3ccccc3)cc(N3CCC(C(=O)N4CCCC4)CC3)n2)CC1	8.44	0.5	1.8	> 340	> 340										
CCCCCOC(=O)N1CCN(C(=O)[C@H](CCC(=O)O)NC(=O)c2nc(-c3ccccc3)cc(N3CCC(OCCOC)CC3)n2)CC1	8.15	1.2	5.3	> 340	> 340										
CCCCCOC(=O)N1CCN(C(=O)[C@H](CCC(=O)O)NC(=O)c2nc(OCC3CCNCC3)cc(-c3ccccc3)n2)CC1	7.51	1.7	8.5	> 340	> 340										
CCCCOC(=O)N1CCN(C(=O)[C@H](CCC(=O)O)NC(=O)c2cc(OCCOC)nc(-c3ccccc3)n2)CC1	7.92	1	3.7	> 340	> 340										
CCCCCOC(=O)N1CCN(C(=O)[C@H](CCC(=O)O)NC(=O)c2cc(N3CCC(C(N)=O)CC3)nc(-c3ccccc3)n2)CC1	8.70	0.1	0.7	> 340	> 340	> 80	> 80	< 25	< 25	< 25	< 25	< 25	24	68	2.4
CCCCCOC(=O)N1CCN(C(=O)[C@H](CCC(=O)O)NC(=O)c2cc(N3CCC(COCCOC)CC3)nc(-c3ccccc3)n2)CC1	8.37	0.3	1.2	> 340	> 340										
CCCCCOC(=O)N1CCN(C(=O)[C@H](CCC(=O)O)NC(=O)c2cc(NCC3CCNC3)nc(-c3ccccc3)n2)CC1 (stereo not given in full)	8.39	0.5	2.3	> 340	> 340										
CCCCCOC(=O)N1CCN(C(=O)[C@H](CCC(=O)O)NC(=O)c2nc(-c3ccccc3)cc(N3CCNCC3)n2)CC1	7.66	1.1	6	> 340	> 340										
